Data from ChEMBL document CHEMBL1687913, “Structure-activity relationship, conformational and biological studies of temporin L analogues” (J Med Chem, 2011).
In brackets after ≈: the same amount, converted by molar mass. Where a SMILES comes first, the peptide text is derived from it.

Experiments:
Acinetobacter baumannii = experiment: Antibacterial activity against Acinetobacter baumannii ATCC 19606 after 18 to 20 hrs by microbroth dilution method; assay type: functional
Procedure, shortened: (§1)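 CLSI microbroth dilution, adapted. Mid-log bacteria, 2 × 10^6 CFU/mL in Mueller-Hinton broth, mixed 1:1 with MH broth holding peptide in serial 2-fold dilutions in 20% ethanol (0.75-48 μM). Incubated 18-20 h at 37 °C; growth read as A600. MIC is the lowest concentration giving 100% growth inhibition.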

Acinetobacter junii = experiment: Antibacterial activity against […] Acinetobacter junii RT-4 after 18 to 20 hrs by microbroth dilution method; assay type: functional; procedure, shortened: as §1
Enterococcus faecalis = experiment: Antibacterial activity against Enterococcus faecalis ATCC 29212 after 18 to 20 hrs by microbroth dilution method; assay type: functional; procedure, shortened: as §1
Escherichia coli [1] = experiment: Antibacterial activity against Escherichia coli ATCC 25922 after 18 to 20 hrs by microbroth dilution method; assay type: functional; procedure, shortened: as §1
Escherichia coli [2] = experiment: Antibacterial activity against Escherichia coli D21 after 18 to 20 hrs by microbroth dilution method; assay type: functional; procedure, shortened: as §1
Pseudomonas syringae = experiment: Antibacterial activity against Pseudomonas syringae pv tobaci after 18 to 20 hrs by microbroth dilution method; assay type: functional; procedure, shortened: as §1
Pseudomonas aeruginosa [3] = experiment: Antibacterial activity against Pseudomonas aeruginosa ATCC 15692 after 18 to 20 hrs by microbroth dilution method; assay type: functional; procedure, shortened: as §1
Pseudomonas aeruginosa [4] = experiment: Antibacterial activity against Pseudomonas aeruginosa ATCC 27853 after 18 to 20 hrs by microbroth dilution method; assay type: functional; procedure, shortened: as §1
[5] = tested on: Yersinia pseudotuberculosis; experiment: Antibacterial activity against Yersinia pseudotuberculosis YPIII after 18 to 20 hrs by microbroth dilution method; assay type: functional
Procedure, shortened: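 Broth microdilution adapted from CLSI. Mid-log bacteria at 2 × 10^6 CFU/mL in Mueller-Hinton broth were mixed 1:1 with MH broth containing peptide in serial 2-fold dilutions (peptide in 20% ethanol), 0.75-48 μM. Plates were incubated 18-20 h at 37 °C and growth was read as A600. MIC is the concentration giving 100% growth inhibition.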

Priestia megaterium = experiment: Antibacterial activity against Bacillus megaterium Bm11 after 18 to 20 hrs by microbroth dilution method; assay type: functional; procedure, shortened: as §1
Staphylococcus aureus [6] = experiment: Antibacterial activity against Staphylococcus aureus ATCC 25923 after 18 to 20 hrs by microbroth dilution method; assay type: functional; procedure, shortened: as §1
Staphylococcus aureus [7] = experiment: Antibacterial activity against Staphylococcus aureus Cowan I after 18 to 20 hrs by microbroth dilution method; assay type: functional; procedure, shortened: as §1
Staphylococcus capitis = experiment: Antibacterial activity against Staphylococcus capitis after 18 to 20 hrs by microbroth dilution method; assay type: functional; procedure, shortened: as §1
[8] = tested on: Staphylococcus epidermidis; experiment: Antibacterial activity against Staphylococcus epidermidis ATCC 12228 after 18 to 20 hrs by microbroth dilution method; assay type: functional; procedure, shortened: as §1
Streptococcus pyogenes = experiment: Antibacterial activity against Streptococcus pyogenes ATCC 21547 after 18 to 20 hrs by microbroth dilution method; assay type: functional; procedure, shortened: as §1
Candida albicans = experiment: Antifungal activity against Candida albicans ATCC 10231 after 18 to 20 hrs by microbroth dilution method; assay type: functional
Procedure, shortened: (§2)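 Yeasts tested by adapted CLSI microbroth dilution in Winge medium. Peptide given in serial 2-fold dilutions (0.75-48 μM, made in 20% ethanol). Incubation 18-20 h at 30 °C, read at A600. MIC taken as the concentration giving complete (100%) growth inhibition.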

[9] = tested on: Schizosaccharomyces pombe; experiment: Antifungal activity against Schizosaccharomyces pombe after 18 to 20 hrs by microbroth dilution method; assay type: functional; procedure, shortened: as §2
Saccharomyces cerevisiae = experiment: Antifungal activity against Saccharomyces cerevisiae after 18 to 20 hrs by microbroth dilution method; assay type: functional; procedure, shortened: as §2
[10] = Toxicity in human erythrocytes assessed as hemolysis at 24 uM after 40 mins; assay type: cell-based, Erythrocyte; conditions: read-out: Activity
Procedure, shortened: (§3)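 Human red blood cells suspended in 0.9% (w/v) NaCl and incubated 40 min at 37 °C with gentle mixing with serial 2-fold peptide dilutions (peptide predissolved in 20% ethanol). Spun 5 min at 900g; supernatant read at 415 nm. Cells lysed in distilled water set the 100% lysis reference.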

[11] = Toxicity in human erythrocytes assessed as hemolysis at 12 uM after 40 mins; assay type: cell-based, Erythrocyte; conditions: read-out: Activity; procedure, shortened: as §3
[12] = Toxicity in human erythrocytes assessed as hemolysis at 6 uM after 40 mins; assay type: cell-based, Erythrocyte; conditions: read-out: Activity; procedure, shortened: as §3
[13] = Toxicity in human erythrocytes assessed as hemolysis at 3 uM after 40 mins; assay type: cell-based, Erythrocyte; conditions: read-out: Activity; procedure, shortened: as §3
[14] = Toxicity in human erythrocytes assessed as hemolysis at 1.5 uM after 40 mins; assay type: cell-based, Erythrocyte; conditions: read-out: Activity; procedure, shortened: as §3

Structure (SMILES)	MIC (Acinetobacter baumannii)	MIC (Acinetobacter junii)	MIC (Enterococcus faecalis)	MIC (Escherichia coli [1])	MIC (Escherichia coli [2])	MIC (Pseudomonas syringae)	MIC (Pseudomonas aeruginosa [3])	MIC [5]	MIC (Priestia megaterium)	MIC (Staphylococcus aureus [6])	MIC (Staphylococcus aureus [7])	MIC (Staphylococcus capitis)	MIC [8]	MIC (Streptococcus pyogenes)	MIC (Candida albicans)	MIC [9]	hemolysis at 40 min, 24 µM [10]	hemolysis at 40 min, 12 µM [11]	hemolysis at 40 min, 6 µM [12]	hemolysis at 40 min, 3 µM [13]	further results
CC[C@H](C)[C@H](NC(=O)[C@H](CCCNC(=N)N)NC(=O)[C@@H]1CCCN1C(=O)[C@H](CC(C)C)NC(=O)[C@H](Cc1ccccc1)NC(=O)[C@H](CCCCN)NC(=O)[C@H](CO)NC(=O)[C@H](Cc1ccccc1)NC(=O)[C@H](Cc1c[nH]c2ccccc12)NC(=O)[C@@H]1CCCN1C(=O)[C@@H](NC(=O)[C@@H](N)Cc1ccccc1)C(C)C)C(=O)N[C@@H](CC(C)C)C(N)=O	48 µM (≈ 79.2 µg/mL)	12 µM (≈ 19.8 µg/mL)	48 µM (≈ 79.2 µg/mL)	48 µM (≈ 79.2 µg/mL)	24 µM (≈ 39.6 µg/mL)	24 µM (≈ 39.6 µg/mL)	> 48 µM	24 µM (≈ 39.6 µg/mL)	3 µM (≈ 4.95 µg/mL)	24 µM (≈ 39.6 µg/mL)	24 µM (≈ 39.6 µg/mL)	12 µM (≈ 19.8 µg/mL)	12 µM (≈ 19.8 µg/mL)	12 µM (≈ 19.8 µg/mL)	12 µM (≈ 19.8 µg/mL)	12 µM (≈ 19.8 µg/mL)	5%	5%	4.5%	2%	MIC (Pseudomonas aeruginosa [4]): > 48 µM; MIC (Saccharomyces cerevisiae): 12 µM (≈ 19.8 µg/mL); hemolysis at 40 min, 1.5 µM [14]: 2%
CC[C@@H](C)[C@@H](NC(=O)[C@@H](CCCNC(=N)N)NC(=O)CNC(=O)[C@@H](CC(C)C)NC(=O)[C@@H](Cc1ccccc1)NC(=O)[C@@H](CCCCN)NC(=O)[C@@H](CO)NC(=O)[C@@H](Cc1ccccc1)NC(=O)[C@@H](Cc1c[nH]c2ccccc12)NC(=O)[C@@H](CCC(N)=O)NC(=O)[C@H](NC(=O)[C@H](N)Cc1ccccc1)C(C)C)C(=O)N[C@H](CC(C)C)C(N)=O [listing 1 of 2 here]																	90%	88%	46%	13%	hemolysis at 40 min, 1.5 µM [14]: 5%
CC[C@@H](C)[C@@H](NC(=O)[C@@H](CCCNC(=N)N)NC(=O)CNC(=O)[C@@H](CC(C)C)NC(=O)[C@@H](Cc1ccccc1)NC(=O)[C@@H](CCCCN)NC(=O)[C@@H](CO)NC(=O)[C@@H](Cc1ccccc1)NC(=O)[C@@H](Cc1c[nH]c2ccccc12)NC(=O)[C@@H](CCC(N)=O)NC(=O)[C@H](NC(=O)[C@H](N)Cc1ccccc1)C(C)C)C(=O)N[C@H](CC(C)C)C(N)=O [listing 2 of 2 here]	6 µM (≈ 9.84 µg/mL)	6 µM (≈ 9.84 µg/mL)	3 µM (≈ 4.92 µg/mL)	12 µM (≈ 19.7 µg/mL)	12 µM (≈ 19.7 µg/mL)	6 µM (≈ 9.84 µg/mL)	48 µM (≈ 78.7 µg/mL)	3 µM (≈ 4.92 µg/mL)	1.5 µM (≈ 2.46 µg/mL)	3 µM (≈ 4.92 µg/mL)	3 µM (≈ 4.92 µg/mL)	3 µM (≈ 4.92 µg/mL)	3 µM (≈ 4.92 µg/mL)	6 µM (≈ 9.84 µg/mL)	6 µM (≈ 9.84 µg/mL)	6 µM (≈ 9.84 µg/mL)					MIC (Pseudomonas aeruginosa [4]): > 48 µM; MIC (Saccharomyces cerevisiae): 6 µM (≈ 9.84 µg/mL)
CC[C@@H](C)[C@@H](NC(=O)[C@H](N)CC(C)C)C(=O)N[C@H](CCCNC(=N)N)C(=O)NCC(=O)N[C@H](CC(C)C)C(=O)N[C@H](Cc1ccccc1)C(=O)N[C@H](CCCCN)C(=O)N[C@H](CO)C(=O)N[C@H](Cc1ccccc1)C(=O)N[C@H](Cc1c[nH]c2ccccc12)C(=O)N[C@H](CCC(N)=O)C(=O)N[C@@H](C(=O)N[C@H](Cc1ccccc1)C(N)=O)C(C)C [listing 1 of 2 here]																	81%	49%	15%	6%	hemolysis at 40 min, 1.5 µM [14]: 1%
CC[C@@H](C)[C@@H](NC(=O)[C@H](N)CC(C)C)C(=O)N[C@H](CCCNC(=N)N)C(=O)NCC(=O)N[C@H](CC(C)C)C(=O)N[C@H](Cc1ccccc1)C(=O)N[C@H](CCCCN)C(=O)N[C@H](CO)C(=O)N[C@H](Cc1ccccc1)C(=O)N[C@H](Cc1c[nH]c2ccccc12)C(=O)N[C@H](CCC(N)=O)C(=O)N[C@@H](C(=O)N[C@H](Cc1ccccc1)C(N)=O)C(C)C [listing 2 of 2 here]	6 µM (≈ 9.84 µg/mL)	6 µM (≈ 9.84 µg/mL)	12 µM (≈ 19.7 µg/mL)	12 µM (≈ 19.7 µg/mL)	12 µM (≈ 19.7 µg/mL)	6 µM (≈ 9.84 µg/mL)	> 48 µM	24 µM (≈ 39.4 µg/mL)	1.5 µM (≈ 2.46 µg/mL)	12 µM (≈ 19.7 µg/mL)	3 µM (≈ 4.92 µg/mL)	6 µM (≈ 9.84 µg/mL)	6 µM (≈ 9.84 µg/mL)	6 µM (≈ 9.84 µg/mL)	12 µM (≈ 19.7 µg/mL)	1.5 µM (≈ 2.46 µg/mL)					MIC (Pseudomonas aeruginosa [4]): > 48 µM; MIC (Saccharomyces cerevisiae): > 48 µM
CC[C@H](C)[C@H](NC(=O)[C@H](CCCNC(=N)N)NC(=O)CNC(=O)[C@H](CC(C)C)NC(=O)[C@H](Cc1ccccc1)NC(=O)[C@H](CCCCN)NC(=O)[C@H](CO)NC(=O)[C@H](Cc1ccccc1)NC(=O)[C@H](Cc1c[nH]c2ccccc12)NC(=O)[C@@H]1CCCN1C(=O)[C@H](CC(C)C)NC(=O)[C@@H](N)Cc1ccccc1)C(=O)N[C@@H](CC(C)C)C(N)=O (H-FLPWFSKFLGRIL-NH2)	12 µM (≈ 19.5 µg/mL)	12 µM (≈ 19.5 µg/mL)	12 µM (≈ 19.5 µg/mL)	12 µM (≈ 19.5 µg/mL)	24 µM (≈ 39 µg/mL)	12 µM (≈ 19.5 µg/mL)	> 48 µM	6 µM (≈ 9.74 µg/mL)	3 µM (≈ 4.87 µg/mL)	3 µM (≈ 4.87 µg/mL)	3 µM (≈ 4.87 µg/mL)	3 µM (≈ 4.87 µg/mL)	3 µM (≈ 4.87 µg/mL)	6 µM (≈ 9.74 µg/mL)	12 µM (≈ 19.5 µg/mL)	6 µM (≈ 9.74 µg/mL)	93%	64%	19%	9%	MIC (Saccharomyces cerevisiae): 12 µM (≈ 19.5 µg/mL); hemolysis at 40 min, 1.5 µM [14]: 4%
CC[C@H](C)[C@H](NC(=O)[C@H](CCCNC(=N)N)NC(=O)[C@H](CC(C)C)NC(=O)[C@H](CC(C)C)NC(=O)[C@H](Cc1ccccc1)NC(=O)[C@H](CCCCN)NC(=O)[C@H](CO)NC(=O)[C@H](Cc1ccccc1)NC(=O)[C@H](Cc1c[nH]c2ccccc12)NC(=O)[C@H](CCC(N)=O)NC(=O)[C@@H](NC(=O)[C@@H](N)Cc1ccccc1)C(C)C)C(=O)N[C@@H](CC(C)C)C(N)=O (H-FVQWFSKFLLRIL-NH2)	48 µM (≈ 81.4 µg/mL)	> 48 µM	48 µM (≈ 81.4 µg/mL)	> 48 µM	48 µM (≈ 81.4 µg/mL)	> 48 µM	> 48 µM	6 µM (≈ 10.2 µg/mL)	48 µM (≈ 81.4 µg/mL)	48 µM (≈ 81.4 µg/mL)	48 µM (≈ 81.4 µg/mL)	> 48 µM	3 µM (≈ 5.09 µg/mL)	6 µM (≈ 10.2 µg/mL)	> 48 µM	6 µM (≈ 10.2 µg/mL)	83%	80%	80%	78%	MIC (Pseudomonas aeruginosa [4]): > 48 µM; hemolysis at 40 min, 1.5 µM [14]: 69%
